High-throughput results as filed in PubChem.
Beta apoptosis: inhibitors of cytokine-induced beta cell apoptosis, primary screen, luminescence | INS-1E cytokine-induced death, ATP luminescence, 48 h; percent of positive-control rescue, neutral wells zero | protection from apoptosis, % (no concentration beside the values) | 0.8% of 300,000 active | AID 435005, 2010;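 active means Every replicate reaches about 75%, or at least half do and their mean reaches it too, limit read from the data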;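 further: 0% = cytokine-treated negative control wells and 100% = positive control rescue; higher means more ATP so stronger rescue from cytokine killing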
UPR CHOP act: activators of apoptotic CHOP UPR arm, primary screen, cell-based, CHO-CHOP luciferase reporter, luminescence, uHTS; UPR activation; percent of tunicamycin response over DMSO baseline; activation, % at 10 µM; 0.34% of 330,000 active; AID 449763, 2010;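 active means at 10 µM dose, activation of 40% or more, normalized to positive control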;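 further: 100% = tunicamycin at 10 µg/mL and 0% = DMSO alone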
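Material: CHO-CHOP cells, stable luciferase reporter of PERK-eIF2a-CHOP signalling; quantity: 500 reporter cells seeded per well; buffer or medium: F12 medium containing 10% fetal bovine serum; compound: one dose, 10 µM in 0.5% DMSO; incubation: 6 h compound treatment, 37 °C; measured by: Steady-Glo luciferase luminescence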
Mdm2 MdmX PPI: inhibitors of human Mdm2-MdmX association, primary screen, cell-based, luminescence, split luciferase, SaOS-2, uHTS; Protein Mdm4 (Homo sapiens) + E3 ubiquitin-protein ligase Mdm2 (Homo sapiens), …; SaOS-2 split-luciferase Mdm2/MdmX complementation; inhibition, % at 8 µM; 3% of 330,000 active;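 active means inhibition of at least 50% at 8 µM in the primary screen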
Target sequence (O15151 whole entry, looked up): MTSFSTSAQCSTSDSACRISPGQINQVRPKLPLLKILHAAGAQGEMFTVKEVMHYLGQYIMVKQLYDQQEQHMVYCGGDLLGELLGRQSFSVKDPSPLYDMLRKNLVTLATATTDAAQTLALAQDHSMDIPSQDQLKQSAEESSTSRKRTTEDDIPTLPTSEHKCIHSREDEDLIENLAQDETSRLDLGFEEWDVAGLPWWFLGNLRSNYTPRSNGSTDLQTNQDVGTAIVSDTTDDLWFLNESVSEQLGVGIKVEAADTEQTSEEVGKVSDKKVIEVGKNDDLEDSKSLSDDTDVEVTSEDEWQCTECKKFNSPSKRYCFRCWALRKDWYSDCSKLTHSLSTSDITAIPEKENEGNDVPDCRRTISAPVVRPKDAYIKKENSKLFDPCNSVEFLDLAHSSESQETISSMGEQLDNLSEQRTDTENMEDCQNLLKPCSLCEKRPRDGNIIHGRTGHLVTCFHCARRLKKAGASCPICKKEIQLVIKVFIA
Target sequence (Q00987 whole entry, looked up): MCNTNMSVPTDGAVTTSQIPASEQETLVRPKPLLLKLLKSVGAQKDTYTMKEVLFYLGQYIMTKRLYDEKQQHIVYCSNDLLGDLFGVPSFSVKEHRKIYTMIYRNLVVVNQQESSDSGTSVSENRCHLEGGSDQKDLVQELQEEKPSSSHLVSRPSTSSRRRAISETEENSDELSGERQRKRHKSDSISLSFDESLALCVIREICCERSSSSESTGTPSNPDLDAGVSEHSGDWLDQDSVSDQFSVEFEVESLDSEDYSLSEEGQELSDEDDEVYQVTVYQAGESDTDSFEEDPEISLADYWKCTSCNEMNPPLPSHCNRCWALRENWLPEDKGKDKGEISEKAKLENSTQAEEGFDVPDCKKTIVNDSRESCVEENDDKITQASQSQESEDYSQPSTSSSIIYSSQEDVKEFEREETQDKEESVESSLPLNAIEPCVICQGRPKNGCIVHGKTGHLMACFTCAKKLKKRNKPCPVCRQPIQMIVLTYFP
CSC inhib: cancer stem cell viability inhibitors, primary screen, luminescence; cancer stem cell-like cells viability; inhibition, % at 7.5 µM; 1.1% of 300,000 active; in the data active means inhibition above about 75%; tested in HMLE shEcad cells
XBP1 UPR activ: activators of adaptive XBP1 UPR arm, primary screen, cell-based, CHO-XBP1 luciferase reporter, luminescence, uHTS. 0.33% of 330,000 active. IRE1-XBP1 UPR activation; percent of tunicamycin response, DMSO as zero. AID 463104, 2010. activation, % at 20 µM;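 active means versus positive control, 20 µM dose yields 30% or more activation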;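 further: 100% = tunicamycin at 10 µg/mL and 0% = DMSO only wells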
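Material: CHO cell line with stable XBP1 luciferase reporter; buffer or medium: F12 medium containing 10% fetal bovine serum; compound: single point, 20 µM final compound, 1% DMSO; incubation: 6 h treatment, 37 °C; measured by: glow luminescence from Steady-Glo reagent; evaluation: activation, % of tunicamycin; control set: tunicamycin high, DMSO low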
T cruzi repl: inhibitors of intracellular T. cruzi growth, primary screen, luminescence, NIH3T3 host cells; inhibition, % (concentration not given with the values); T. cruzi beta-gal in NIH3T3, 90 h; AID 1885, 2009; 1.4% of 300,000 active;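 active means mean inhibition across valid replicates above about 55%, limit read from the data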;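 further: signal also drops with host cell toxicity which is not excluded here; 0% = plate median of DMSO wells and 100% = zero luminescence signal; higher percent means less beta-gal luminescence so fewer parasites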
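Incubation – ≥90 h infection period, 3 h prior cell attachment · System – NIH/3T3 fibroblasts plus reporter T. cruzi · Doses – compound pinned at 50 nL/well, DMSO · Read-out basis – percent inhibition of parasite-derived β-gal signal · Signal – luminescent β-galactosidase signal after 60 min lysis · Also added – 5000 T. cruzi trypomastigotes/well · Medium – Low-serum DMEM with 2% FBS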
Mdm2 MdmX conf: Mdm2-MdmX complex disruptors, retested hits, confirmation, luminescence, single concentration. shares compounds with Mdm2 MdmX PPI. Mdm2-MdmX binding, luminescent assay. inhibition, % at 8 µM. 55% of 10,000 active; in the data active means inhibition above about 40%
Full FLuc ctr: full-length luciferase signal inhibition, confirmation, counter-screen for Mdm2/MdmX interaction inhibitor project, cell-based, single concentration, SaOS-2 | AID 504607, 2011 | SaOS-2 full-length luciferase counterscreen, luminescence | shares compounds with Mdm2 MdmX PPI | 77% of 6,200 active | inhibition, % at 8 µM;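 active means mean inhibition at 8 µM reaching about 37%, which flags the compound as non-specific, limit read from the data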;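 further: p53-null SaOS-2 cells with luciferase driven by a doxycycline-inducible promoter; compound on cells about two nights before reading with doxycycline added after day one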
* marks the source's active call; other numbers are inactive results; ? = inconclusive; · = not tested or not shown. Sampled rows, rich in hits. Any-hit rate of the full collection: about 5%.

SMILES	Beta apoptosis	UPR CHOP act	Mdm2 MdmX PPI	CSC inhib	XBP1 UPR activ	T cruzi repl	Mdm2 MdmX conf	others
CCN(CC)CCN(Cc1cc2ccc(C)c(C)c2[nH]c1=O)C(=S)NCc1ccco1	-5.2	-1.3	88.2*	-2.3	-1.8	44.0	53.9*	Full FLuc ctr=81.8*
O=C(Nc1nc(-c2ccccn2)cs1)C1COc2ccccc2O1 (stereo not drawn)	-0.5	2.5	64.9*	37.6	1.0	·	70.7*	Full FLuc ctr=55.6*
CCCCOc1ncnc2c1[nH]c1ccccc12	61.0	5.8	16.5	-6.2	2.1	15.1	·
O=C(Nc1cc(Cl)cc(Cl)c1)Nc1cnccn1	47.1	-0.8	75.4*	26.2	0.0	7.0	29.6
COc1ccc(-c2cn(-c3ccc(OC)cc3)c3[n+]2-c2ccccc2CC3)cc1	131.6*	-1.3	57.2*	34.7	-4.2	37.5	36.8
CC(C)(C)c1ccc(S(=O)(=O)Nc2cccc(C3OCCCO3)c2)cc1	-1.2	-1.5	-4.8	-7.6	-1.8	-4.3	·
O=C(Nc1ccc(O)c2c(=O)cc(-c3ccccc3Cl)oc12)c1ccccc1Cl	-0.8	0.5	-4.2	5.3	-2.8	2.3	·
COc1ccc(-c2oc3ccc(-c4cc(OC)c(OC)c(OC)c4)cc3c2C#Cc2ccccn2)cc1	-0.5	3.7	85.3*	36.8	-0.6	·	63.9*	Full FLuc ctr=64.0*
O=C(CN1C(=O)c2ccccc2S1(=O)=O)c1ccc(OC(F)F)cc1	-2.8	-6.7	50.4*	12.5	-8.9	-11.8	72.2*	Full FLuc ctr=76.0*
CC(=O)N1CCN(S(=O)(=O)c2cccc(C(=O)NCCc3ccc(Cl)cc3)c2)CC1	3.0	2.5	12.2	-4.6	-0.8	9.6	·
CSc1ccc(COC(=O)c2cc([N+](=O)[O-])ccc2N2CCOCC2)cc1	67.9	1.9	61.4*	60.0	5.2	40.8	77.2*	Full FLuc ctr=113.3*
CCCc1nc(SCC(=O)N2CCOCC2)c2c(C)c(C)sc2n1	3.3	1.1	0.2	-19.4	-2.0	23.9	·
CCOC(=O)c1c(NC(=O)CSc2nnnn2-c2ccccc2)sc2c1CC(C)(C)NC2(C)C	-0.8	2.9	55.3*	39.4	-4.7	73.5*	20.1
O=C(NNC(=O)c1cc2cc3ccccc3nc2s1)c1cccc(Cl)c1	-1.5	1.5	57.3*	-2.9	2.4	5.1	36.0	Full FLuc ctr=109.0*
CCOc1ccc(-c2ncncc2-c2ccccc2OC)c(O)c1	-13.1	-0.6	30.6	-0.4	-0.2	41.3	·
COCCNC(=O)C(c1ccc(F)cc1)N(C(=O)CCC(=O)Nc1nccs1)c1cccc(C)c1 (stereo not drawn)	-4.4	1.5	-8.0	2.0	-0.3	·	·
CC(=O)C1=C(C)OC(N)=C(C#N)C1c1cccc2ccccc12 (stereo not drawn)	-5.1	-0.8	30.9	-20.8	0.1	-1.6	·
Cc1cc(C(=O)C(=O)O)c(C)n1-c1ccc(Cl)c(Cl)c1	-1.4	0.0	8.9	-15.4	-1.3	-0.6	·
O=C(/C=C/c1cccc(C(F)(F)F)c1)Nc1cccc(C(F)(F)F)c1	-6.3	4.9	90.8*	33.1	5.9	42.0	31.2	Full FLuc ctr=57.2*
Cc1ccc(-n2c(C)nn(Cc3ccc([N+](=O)[O-])cc3)c2=O)cc1	-1.8	0.9	-0.6	8.4	1.2	-0.4	·
Cc1ccc2[nH]c(=O)c(C3C(C#N)=C(N)Oc4c3ccc3cccnc43)cc2c1 (stereo not drawn)	91.4*	-0.4	56.5*	7.2	1.8	-9.2	41.6*	Full FLuc ctr=43.5*
CN(C(=O)COc1ccccc1C(=O)NCCOc1ccccc1)c1ccccc1	37.3	-6.0	84.6*	48.7	-5.0	-33.0	95.5*	Full FLuc ctr=40.5*
COc1ccc(CN(CCC(c2ccccc2)c2ccc(OC(C)C)cc2)C(=O)CCl)cc1OC (stereo not drawn)	9.2	-8.9	100.5*	?	-6.2	25.1	85.2*	Full FLuc ctr=55.1*
O=[N+]([O-])c1ccccc1/C=N/NC1=NCCN1	-1.8	0.8	-27.3	8.0	0.1	13.5	·
CCN1C(=O)c2cccc3c(Cl)ccc1c23	·	-0.2	50.4*	-19.3	4.4	13.7	-5.2
SMILES	Beta apoptosis	UPR CHOP act	Mdm2 MdmX PPI	CSC inhib	XBP1 UPR activ	T cruzi repl	Mdm2 MdmX conf	others
COc1ccccc1CNc1nc2nc3c(c(=O)n2[nH]1)CCC3	4.3	-2.2	20.4	-2.7	-0.8	-9.6	·
COc1ccc(CCN2CC(C(=O)OCC(=O)Nc3c(C)nn(-c4ccccc4)c3C)CC2=O)cc1OC (stereo not drawn)	-1.4	-1.3	15.2	-8.0	-0.2	-6.7	·
O=c1c(Cl)c(N2CCCCC2)cnn1-c1nc2ccccc2[nH]1	41.8	-9.6	52.5*	12.2	-7.1	5.0	56.3*	Full FLuc ctr=62.6*
COc1cc(CC(=O)OCC(=O)c2ccc3c(c2)OCCO3)cc(OC)c1OC	38.8	-0.2	66.3*	-4.0	22.6	17.0	53.8*	Full FLuc ctr=101.1*
COc1cnc(-c2ccccn2)nc1N(C)c1ccccc1	91.7*	15.6	79.8*	98.3*	10.9	65.8*	76.8*	Full FLuc ctr=56.2*
O=C(Nc1nccs1)C1CC=CCC1C(=O)OCC(F)(F)C(F)F (stereo not drawn)	2.4	-0.1	-20.4	6.8	4.1	·	·
COc1ccc(C[C@H]2CN3C(=NC[C@@H]3C(C)C)N2CCNC(=O)CCC2CCCCC2)cc1	-14.0	-1.6	36.3	3.7	0.4	-2.9	·
COc1ccc(/C=C2\SC(=S)N(CCCC(=O)N3CCCCC3CCO)C2=O)cc1 (stereo not drawn)	-20.8	-3.8	63.5*	-12.3	-6.0	-2.7	21.6
Cc1c(NC(=O)CSc2nncn2-c2ccccc2)c(=O)n(-c2ccccc2)n1C	·	1.3	-14.2	-6.7	1.1	-4.9	·
O=C(Cn1c(C(=O)N2CCN(C3CCCC3)CC2)cc2sccc21)c1ccccc1	3.7	1.2	23.6	-11.3	8.1	28.6	·
C#CCn1c(=NC(=O)c2cccs2)sc2cccc(OCC)c21	3.9	2.2	64.4*	-14.4	11.8	44.0	-3.7
CC1CCN(C(=O)CN2C(=O)c3ccccc3S2(=O)=O)CC1	·	-1.6	53.6*	12.2	-2.1	-11.1	37.1
O=C(NCc1ccncc1)C(=O)N/N=C/c1ccc(OCc2ccccc2)cc1	-2.0	5.4	3.6	0.5	-0.2	2.9	·
CCCCN(C(=O)/C=C/c1ccco1)c1c(N)n(Cc2ccccc2)c(=O)[nH]c1=O	-2.6	0.7	-0.9	-1.9	-2.6	·	·
